The record followed here is ChEMBL document CHEMBL3580547, “Novel Pyrazole Derivatives Effectively Inhibit Osteoclastogenesis, a Potential Target for Treating Osteoporosis” (J Med Chem, 2015).

Activity calls are given as the source filed them. The rule behind the calls is not given here. Some results are limits rather than exact numbers.

The nature of one data set: cells. As to conditions: Rattus norvegicus, Sprague-Dawley, Osteoclast, 120 h, read-out: INH.
Data set [1] has as its system Osteoclast. Briefly: Antiosteoclastogenic activity in Sprague-Dawley rat bone marrow-derived preosteoclasts assessed as inhibition of RANKL/M-CSF-induced osteoclast formation treated on day 1 measured over day 1 to day 3 by TRAP staining. Type of data set: functional, cell-based. Summed up: (§1)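 Rat bone-marrow preosteoclasts were cultured with RANKL 50 ng/mL and M-CSF 20 ng/mL. Compound (10 μM) was added during defined day windows, with days 3−5 taken as the late phase. Osteoclasts were scored by TRAP staining as TRAP-positive cells with ≥3 nuclei (N = 3).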

The test system of data set [2] is Osteoclast. Briefly: Antiosteoclastogenic activity in Sprague-Dawley rat bone marrow-derived preosteoclasts assessed as inhibition of RANKL/M-CSF-induced osteoclast formation treated on day 3 post RANKL/M-CSF induction measured over day 3 to day 5 by TRAP staining. Type of data set: functional, cell-based. A digest of the protocol:
as §1

Data set [3] in a line: Cytotoxicity against Sprague-Dawley rat bone marrow-derived preosteoclasts assessed as cell viability at 10 uM incubated for 5 days measured on day 8 by MTT assay in presence of M-CSF. Type of data set: cell-based. Particulars: osteoclast, 120 h. Summed up: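 Nonadherent bone-marrow preosteoclasts were seeded at 10⁶ cells/well with M-CSF 20 ng/mL for 3 days, then treated with compound for another 5 days. After washing, cells were given MTT at 0.5 mg/mL in α-MEM for 60 min at 37 °C. Formazan was dissolved in DMSO and absorbance read at 550 nm.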
A general note: Tetrazolium dyes change colour on reduction, which living cells bring about.

The test system of data set [4] is Osteoclast. The data set can be described thus: Antiresorptive activity in RANKL/M-CSF-stimulated Sprague-Dawley rat bone marrow-derived preosteoclasts assessed as inhibition of osteoclast resorption area at 10 uM treated for 3 days post 5 days RANKL/M-CSF stimulation measured on day 8 by inverted microscopic analysis. Type of data set: functional. A digest of the protocol:
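Rat bone-marrow preosteoclasts were seeded at 10⁶ cells/well on resorbable assay plates with RANKL 50 ng/mL and M-CSF 20 ng/mL for 5 days. Both factors were then removed and compound was added for another 3 days. Cells were stripped with 1 N NaOH, and resorbed areas were photographed under an inverted microscope and quantified by image analysis.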

The test system of data set [5] is Osteoclast. Briefly: Effect on osteoclast formation from RANKL/M-CSF-stimulated Sprague-Dawley rat bone marrow-derived preosteoclasts at 10 uM treated for 3 days post 5 days RANKL/M-CSF stimulation measured on day 8 by inverted microscopic analysis relative to control. Type of data set: functional, cell-based.
Data set [6] addresses T1, Tumor necrosis factor ligand superfamily member 11 (Mus musculus) (UniProt O35235).
T1 sequence (whole entry): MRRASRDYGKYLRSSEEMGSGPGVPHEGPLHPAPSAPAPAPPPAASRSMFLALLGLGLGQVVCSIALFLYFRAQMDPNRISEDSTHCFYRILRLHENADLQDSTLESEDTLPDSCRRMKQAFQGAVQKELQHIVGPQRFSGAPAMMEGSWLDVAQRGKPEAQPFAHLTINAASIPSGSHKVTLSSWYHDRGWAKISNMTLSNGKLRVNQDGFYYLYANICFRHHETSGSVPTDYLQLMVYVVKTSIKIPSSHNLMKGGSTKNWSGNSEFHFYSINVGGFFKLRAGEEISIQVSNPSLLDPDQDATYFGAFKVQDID
Briefly: Antiosteoclastogenic activity in ICR mouse bone marrow-derived preosteoclasts assessed as inhibition of RANKL/M-CSF-induced osteoclast formation at 10 uM after 5 days by TRAP staining. Type of data set: functional, cell-based. A digest of the protocol: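 They were plated at 10⁶ cells/well with RANKL (50 ng/mL), M-CSF (20 ng/mL) and compound for 5 days. Cells were fixed in 4% paraformaldehyde and TRAP-stained for 1 h at 37 °C. TRAP-positive cells with ≥3 nuclei were counted as osteoclasts.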

Data set [7] can be described thus: Cytotoxicity against cranium-derived preosteoblasts (unknown origin) assessed as inhibition of bone mineralized nodule formation after 2 weeks by alizarin red staining assay in presence of beta-glycerophosphate and L-ascorbic acid. Type of data set: cell-based. Particulars: osteoblast, 336 h. Summed up:
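Cranium-derived preosteoblasts were grown in α-MEM with 10% FBS. Mineralisation was induced with 10 mM β-glycerophosphate and 50 μg/mL L-ascorbic acid, with or without compound, for 2 weeks. Cells were fixed in ice-cold 75% ethanol for 30 min and stained with 40 mM alizarin red (pH 4.2). Stain was quantified at 550 nm against a standard curve.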

Data set [8] is described as follows: Cytotoxicity against cranium-derived preosteoblasts (unknown origin) assessed as effect on cell viability after 24 hrs by MTT assay. Type of data set: cell-based. As to conditions: osteoblast. Summed up: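 Osteoblasts were plated for 24 h, then exposed to compound for another 24 h. Viability was measured by MTT at 0.5 mg/mL in α-MEM for 60 min at 37 °C, with DMSO solubilisation and absorbance at 550 nm.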

The next data set relates to RAW264.7. The data set can be described thus: Inhibition of osteoclast formation in mouse RAW264.7 cells. Type of data set: functional, cell-based.
Data set [9] concerns the target T1, Tumor necrosis factor ligand superfamily member 11 (Mus musculus). The data set can be described thus: Inhibition of RANKL-induced IKK phosphorylation in mouse RAW264.7 cells at 10 uM preincubated for 2 hrs followed by RANKL induction measured over 60 mins by Western blot analysis. Type of data set: cell-based. Summed up: (§2)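 Confluent RAW264.7 cells were pretreated with compound (10 μM) for 2 h, then stimulated with RANKL 50 ng/mL for various times. Lysates (30 μg protein per lane) were run on 10% SDS gels and transferred to PVDF. Blots were probed overnight at 4 °C with antibodies to phospho- and total IKKα/β and p65, with actin as control, followed by HRP secondary antibodies.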
For orientation: A western blot detects proteins with antibodies after separation by electrophoresis.

Data set [10] addresses Transcription factor p65 (Mus musculus) (UniProt Q04207). The data set can be described thus: Inhibition of RANKL-induced P65 phosphorylation in mouse RAW264.7 cells at 10 uM preincubated for 2 hrs followed by RANKL induction measured over 60 mins by Western blot analysis. Type of data set: cell-based. A digest of the protocol:
as §2

Data set [11] has as its system Mus musculus. The data set can be described thus: Antiosteoporosis activity in ovariectomized ICR mouse assessed as inhibition of ovariectomy-induced reduction of trabecular bone volume relative to tissue volume at 10 mg/kg, sc administered for 5 days/week for 30 days measured on day 30 by microcomputed tomographic analysis. Type of data set: functional, organism-based. As to conditions: Trabecula. Summed up:
(§3)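 Female ICR mice (12 weeks old) were bilaterally ovariectomized or sham-operated. Starting 2 days post-surgery, they were dosed s.c. at 10 mg/kg, 5 days/week, or given vehicle for 30 days. Tibiae were fixed in 4% paraformaldehyde and scanned by μCT. BV/TV, Tb.N and Tb.Th were quantified 0.5−1.5 mm distal to the proximal growth plate.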

Data set [12] concerns Mus musculus. Briefly: Antiosteoporosis activity in ovariectomized ICR mouse assessed as inhibition of ovariectomy-induced reduction of trabecular bone number at 10 mg/kg, sc administered for 5 days/week for 30 days measured on day 30 by microcomputed tomographic analysis. Type of data set: functional, organism-based. As to conditions: Trabecula. Summed up: as §3
The subject of data set [13] is Mus musculus. Briefly: Antiosteoporosis activity in ovariectomized ICR mouse assessed as inhibition of ovariectomy-induced reduction of trabecular thickness at 10 mg/kg, sc administered for 5 days/week for 30 days measured on day 30 by microcomputed tomographic analysis. Type of data set: functional, organism-based. As to conditions: Trabecula. A digest of the protocol:
as §3

Data set [14] concerns Mus musculus. The data set can be described thus: Antiosteoporosis activity in ovariectomized ICR mouse assessed as inhibition of ovariectomy-induced reduction of trabecular bone number at 10 mg/kg, sc administered for 5 days/week for 30 days measured on day 30 by Hematoxylin and eosin staining. Type of data set: functional, organism-based. Particulars: Trabecula. A digest of the protocol:
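Ovariectomized or sham-operated female ICR mice were dosed s.c. at 10 mg/kg, 5 days/week, for 30 days. Tibiae taken on day 30 were fixed in 4% paraformaldehyde at 4 °C for 48 h and decalcified in 10% Na2EDTA at 4 °C for 14 days. They were then paraffin-embedded, cut longitudinally at 4 μm and stained with hematoxylin−eosin.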

In data set [15] the test system is Mus musculus. The data set can be described thus: Antiosteoporosis activity in ovariectomized ICR mouse assessed as inhibition of ovariectomy-induced C-terminal telopeptides of type-1 collagen level in serum at 10 mg/kg, sc administered for 5 days/week for 30 days measured on day 30 by enzyme immunoassay. Type of data set: functional, organism-based. Summed up:
(§4)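 Twelve-week-old female ICR mice were bilaterally ovariectomized under isoflurane, with sham-operated controls. From 2 days after surgery, mice received s.c. compound or vehicle 5 days/week for 30 days. On day 30, serum was prepared by centrifugation at 1500g for 15 min. CTx was measured with a RatLaps EIA (N = 8) and osteocalcin with a Rat-MID osteocalcin EIA (N = 9).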

Data set [16] deals with Mus musculus. The data set can be described thus: Antiosteoporosis activity in ovariectomized ICR mouse assessed as inhibition of ovariectomy-induced osteocalcin level in serum at 10 mg/kg, sc administered for 5 days/week for 30 days measured on day 30 by enzyme immunoassay. Type of data set: functional, organism-based. Summed up: as §4
Data set [17] deals with Osteoclast. Particulars: Rattus norvegicus, Sprague-Dawley, 10 uM.

Chain of Transcription factor p65 (Mus musculus) (Q04207 whole entry): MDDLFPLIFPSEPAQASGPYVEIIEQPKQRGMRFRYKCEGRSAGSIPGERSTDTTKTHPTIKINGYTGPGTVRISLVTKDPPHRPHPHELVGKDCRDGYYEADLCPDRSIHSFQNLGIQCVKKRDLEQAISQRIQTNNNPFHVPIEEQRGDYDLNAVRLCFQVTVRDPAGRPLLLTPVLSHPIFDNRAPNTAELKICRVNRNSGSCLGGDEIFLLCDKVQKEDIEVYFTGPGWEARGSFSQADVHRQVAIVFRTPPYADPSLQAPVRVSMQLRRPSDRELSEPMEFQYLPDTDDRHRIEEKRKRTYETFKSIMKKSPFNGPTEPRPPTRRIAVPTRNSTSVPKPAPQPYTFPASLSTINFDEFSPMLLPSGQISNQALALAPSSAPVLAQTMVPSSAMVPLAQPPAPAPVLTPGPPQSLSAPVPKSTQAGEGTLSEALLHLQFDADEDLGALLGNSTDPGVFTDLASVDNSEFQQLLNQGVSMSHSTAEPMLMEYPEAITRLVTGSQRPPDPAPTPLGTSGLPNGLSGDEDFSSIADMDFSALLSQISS

On to `CC(=O)c1ccc(-c2nn(Cc3ccccc3)c3ccccc23)o1`, for which the inhibition at 10 µM in the data set “cells” came to 20%.
Same read-out and setting: next, `O=C(O)c1ccc(-c2nn(Cc3ccccc3)c3ccccc23)o1`: 20%; `CC(C)(C)C(=O)OCc1ccc(-c2nn(Cc3ccccc3)c3ccccc23)o1`: 20%; `CON(C)C(=O)c1ccc(-c2nn(Cc3ccccc3)c3ccccc23)o1`: 20%.
In the case of `CC(=O)OCc1ccc(-c2nn(Cc3ccccc3)c3ccccc23)o1`, in “cells”, the inhibition at 10 µM stood at 20%.
On to `CN(C)CCOC(=O)c1ccc(-c2nn(Cc3ccccc3)c3ccccc23)o1`, for which the inhibition entry in the data set on Osteoclast [1] and with Osteoclast [2] was “Dose-dependent effect” in each case. For the same compound, the Activity result in data set [3], in [7] and in [8] was “Non-toxic” throughout. For the same compound, the inhibition at 10 µM with Osteoclast [4] is greater than 75%; in the data set “cells” it was greater than 90%. Further, the result with Osteoclast [5] was inactive. Besides, the inhibition entry (in data set [6]; with RAW264.7; in data set [9]; in data set [10]; with Mus musculus [11]; in the data set with Mus musculus [12]) was “Active” in each case. Also, the inhibition result in the data set with Mus musculus [13], in the data set on Mus musculus [14], in the data set with Mus musculus [15] and in the data set with Mus musculus [16] was “Active” throughout.
`NCCCC(O)(P(=O)(O)O)P(=O)(O)O`: in the data set on Osteoclast [17], the inhibition entry is “Active”.
For `OCCc1ccc(-c2nn(Cc3ccccc3)c3ccccc23)o1`, the inhibition at 10 µM in the data set “cells” stood at 20%.
